Measured values published in ChEMBL document CHEMBL1130393, “Antitumor agents. 178. Synthesis and biological evaluation of substituted 2-aryl-1,8-naphthyridin-4(1H)-ones as antitumor agents that inhibit tubulin polymerization” (J Med Chem, 1997).

Experiments:
OVCAR-3 [1] = experiment: In vitro antitumor activity against OVCAR-3 tumor cell lines; assay type: functional; details: Homo sapiens
Tumor Cell line [2] = experiment: log molar concentration required to cause total growth inhibition of NCI 's human tumor cell lines; assay type: functional; details: read-out: Log TGI (converted)
How it was run: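 NCI 60 human tumor cell line in vitro screen. TGI is the log molar concentration giving total growth inhibition, calculated from all cell lines tested.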

NCI-H460 [3] = experiment: In vitro antitumor activity against NCI-H460 tumor cell lines; assay type: functional; details: Homo sapiens
Melanoma tumor cell line [4] = experiment: log molar concentration required to cause total growth inhibition of melanomic tumor cell lines; assay type: functional; details: Homo sapiens, read-out: Log TGI (converted)
How it was run: (§1)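 TGI from the NCI 60 human tumor cell line in vitro screen: log of the molar drug concentration causing total growth inhibition, reported for the named cell panel.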

HL-60 [5] = experiment: In vitro antitumor activity against HL-60(TB) tumor cell lines; assay type: functional; details: Homo sapiens
Tubulin (Bos taurus) = Tubulin (Bos taurus) (UniProt Q6B856+Q862L2+Q862F3); experiment: Inhibition of radiolabeled colchicine binding to tubulin; assay type: protein assay; design: concentration or dose not given beside the values; details: concentration not given here
How it was run: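 Measured by DEAE-cellulose filter binding. The 0.1 mL mixture held bovine brain tubulin 1.0 µM, 1.0 M monosodium glutamate (pH 6.6), 1 mM MgCl2, 0.1 mM GTP, 5.0 µM [3H]colchicine, 5% DMSO and inhibitor at 5.0 µM. It was incubated 20 min at 37 °C, filtered through two DEAE-cellulose papers, washed with water and counted by liquid scintillation.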

Tubulin = Tubulin (Bos taurus, UniProt Q6B856+Q862L2+Q862F3); experiment: Inhibition of tubulin polymerization; assay type: functional
PC-3 [6] = experiment: In vitro antitumor activity against PC-3 tumor cell lines; assay type: functional; details: Homo sapiens
[7] = system: Panel renal (Carcinoma cell lines); experiment: log molar concentration required to cause total growth inhibition of renal tumor cell lines; assay type: functional; details: Homo sapiens, read-out: Log TGI (converted); how it was run: as §1
MDA-N [8] = experiment: In vitro antitumor activity against MDA-N tumor cell lines; assay type: functional; details: Homo sapiens
[9] = system: Panel colon (Carcinoma cell lines); experiment: log molar concentration required to cause total growth inhibition of colon tumor cell lines; assay type: functional; details: Homo sapiens, read-out: Log TGI (converted); how it was run: as §1
[10] = system: Panel prostate (Carcinoma cell lines); experiment: log molar concentration required to cause total growth inhibition of prostate tumor cell lines; assay type: functional; details: Homo sapiens, read-out: Log TGI (converted); how it was run: as §1
MDA-MB-435 [11] = experiment: In vitro antitumor activity against MDA-MB-435 NCI 's human tumor cell lines; assay type: functional
NSCLC = experiment: log molar concentration required to cause total growth inhibition of non-small cell lung tumor cell lines; assay type: functional; details: Homo sapiens, read-out: Log TGI (converted); how it was run: as §1
Leukemic tumor cell line = experiment: (§2) log molar concentration required to cause total growth inhibition of leukemic tumor cell lines; assay type: functional; details: Homo sapiens, read-out: Log TGI (converted); how it was run: as §1
SF-295 [12] = experiment: In vitro antitumor activity against SF-295 tumor cell lines; assay type: functional; details: Homo sapiens
Tumor Cell line [13] = experiment: (§3) In vitro antitumor activity against NCI 's human tumor cell lines; assay type: functional; details: read-out: Average log GI50 (converted)
How it was run: (§4)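 NCI in vitro screen of 60 human tumor cell lines. […] The value is calculated from all cell lines tested.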

SK-MEL-5 [14] = experiment: In vitro antitumor activity against SK-MEL-5 tumor cell lines; assay type: functional; details: Homo sapiens
[15] = system: Panel breast (Carcinoma cell lines); experiment: log molar concentration required to cause total growth inhibition of breast tumor cell lines; assay type: functional; details: Homo sapiens, read-out: Log TGI (converted); how it was run: as §1
HCT-116 [16] = experiment: In vitro antitumor activity against HCT116 tumor cell lines; assay type: functional; details: Homo sapiens
U-251 [17] = experiment: In vitro antitumor activity against U-251 tumor cell lines; assay type: functional; details: Homo sapiens
CAKI-1 [18] = experiment: In vitro antitumor activity against CAKI-1 tumor cell lines; assay type: functional; details: Homo sapiens
[19] = system: Panel ovarian (Carcinoma cell lines); experiment: log molar concentration required to cause total growth inhibition of ovarian tumor cell lines; assay type: functional; details: Homo sapiens, read-out: Log TGI (converted); how it was run: as §1
[20] = system: Panel CNS (Carcinoma cell lines); experiment: log molar concentration required to cause total growth inhibition of CNS cancer tumor cell lines; assay type: functional; details: Homo sapiens, read-out: Log TGI (converted); how it was run: as §1
Melanoma tumor cell line [21] = experiment: log molar concentration required to cause total growth inhibition of melanomicell lines; assay type: functional; details: Homo sapiens, read-out: Log TGI (converted); how it was run: as §1
leukaemia cell line = experiment: as §2; assay type: functional; details: Homo sapiens, read-out: Log TGI (converted); how it was run: as §1
[22] = system: Panel CNS (Carcinoma cell lines); experiment: log molar concentration required to cause total growth inhibition of CNS cancer cell lines; assay type: functional; details: Homo sapiens, read-out: Log TGI (converted); how it was run: as §1
HCT-116 [23] = experiment: in vitro antitumor activity against HCT116 tumor cell lines; assay type: functional; details: Homo sapiens
MDA-MB-435 [24] = experiment: in vitro antitumor activity against MAD-MB-435NCI 's human tumor cell lines; assay type: functional
Tumor Cell line [25] = experiment: in vitro antitumor activity against NCI 's human tumor cell lines; assay type: functional; details: read-out: Average log GI50 (converted); how it was run: as §4
OVCAR-3 [26] = experiment: in vitro antitumor activity against OVCAR-3 tumor cell lines; assay type: functional; details: Homo sapiens
SF-295 [27] = experiment: in vitro antitumor activity against SF-295 tumor cell lines; assay type: functional; details: Homo sapiens
SK-MEL-5 [28] = experiment: in vitro antitumor activity against SK-MEL-5 tumor cell lines; assay type: functional; details: Homo sapiens
U-251 [29] = experiment: in vitro antitumor activity against U-251 tumor cell lines; assay type: functional; details: Homo sapiens
NCI-H460 [30] = experiment: in vitro antitumor activity against NCI-H460 tumor cell lines; assay type: functional; details: Homo sapiens
PC-3 [31] = experiment: in vitro antitumor activity against PC-3 tumor cell lines; assay type: functional; details: Homo sapiens
HL-60 [32] = experiment: in vitro antitumor activity against HL-60(TB) tumor cell lines; assay type: functional; details: Homo sapiens
CAKI-1 [33] = experiment: in vitro antitumor activity against CAKI-1 tumor cell lines; assay type: functional; details: Homo sapiens
MDA-N [34] = experiment: in vitro antitumor activity against MDA-N tumor cell lines; assay type: functional; details: Homo sapiens
Tumor Cell line [35] = experiment: as §3; assay type: functional
How it was run: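 Tested in the NCI 60 human tumor cell line in vitro screen. […] The value is calculated from all cell lines tested, as an average log GI50.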

Tumor Cell line [36] = experiment: as §2; assay type: functional; details: Homo sapiens, read-out: Log TGI (converted); how it was run: as §1

Compound: Cc1cnc2[nH]c(-c3cccc(F)c3)cc(=O)c2c1
- GI50 (OVCAR-3 [1]): 13.5 nM
- TGI (Tumor Cell line [2]): 5130 nM
- GI50 (NCI-H460 [3]): 38.9 nM
- TGI (Melanoma tumor cell line [4]): 32400 nM
- GI50 (HL-60 [5]): 20.4 nM
- inhibition (Tubulin (Bos taurus)): 43%
- IC50 (Tubulin): 630 nM
- GI50 (PC-3 [6]): 34.7 nM
- TGI [7]: 55000 nM
- GI50 (MDA-N [8]): 11.8 nM
- TGI [9]: 324 nM
- TGI [10]: 692 nM
- GI50 (MDA-MB-435 [11]): < 10 nM
- TGI (NSCLC): 16200 nM
- TGI (Leukemic tumor cell line): 2690 nM
- GI50 (SF-295 [12]): 27.5 nM
- GI50 (Tumor Cell line [13]): 50.1 nM
- GI50 (SK-MEL-5 [14]): 28.2 nM
- TGI [15]: 537 nM
- GI50 (HCT-116 [16]): 24 nM
- GI50 (U-251 [17]): 40.7 nM
- GI50 (CAKI-1 [18]): 28.2 nM
- TGI [19]: 26900 nM
- TGI [20]: 3090 nM

Compound: Cc1cnc2[nH]c(-c3cccc(Cl)c3)cc(=O)c2c1
- GI50 (OVCAR-3 [1]): 22.4 nM
- TGI (Tumor Cell line [2]): 30900 nM
- GI50 (NCI-H460 [3]): 50.1 nM
- GI50 (HL-60 [5]): 30.9 nM
- inhibition (Tubulin (Bos taurus)): 33%
- IC50 (Tubulin): 720 nM
- GI50 (PC-3 [6]): > 100000 nM
- TGI [7]: 87100 nM
- GI50 (MDA-N [8]): > 100000 nM
- TGI (Melanoma tumor cell line [21]): 47900 nM
- TGI [9]: 9550 nM
- TGI [10]: > 100000 nM
- GI50 (MDA-MB-435 [11]): < 10 nM
- TGI (NSCLC): 44700 nM
- TGI (leukaemia cell line): 72400 nM
- GI50 (SF-295 [12]): 25.1 nM
- GI50 (Tumor Cell line [13]): 269 nM
- GI50 (SK-MEL-5 [14]): 70.8 nM
- TGI [15]: 12900 nM
- GI50 (HCT-116 [16]): 30.2 nM
- TGI [22]: 1910 nM
- GI50 (U-251 [17]): 69.2 nM
- GI50 (CAKI-1 [18]): 42.7 nM
- TGI [19]: 15800 nM

Compound: Cc1cccc(-c2cc(O)c3cccnc3n2)c1
- IC50 (Tubulin): 3300 nM
- GI50 (HCT-116 [23]): 22.4 nM
- GI50 (MDA-MB-435 [24]): < 10 nM
- GI50 (Tumor Cell line [25]): 95.5 nM
- GI50 (OVCAR-3 [26]): 41.7 nM
- GI50 (SF-295 [27]): 37.1 nM
- GI50 (SK-MEL-5 [28]): 25.7 nM
- GI50 (U-251 [29]): 44.7 nM
- GI50 (NCI-H460 [30]): 25.7 nM
- GI50 (PC-3 [31]): 42.7 nM
- GI50 (HL-60 [32]): 19.1 nM
- GI50 (CAKI-1 [33]): 37.1 nM
- GI50 (MDA-N [34]): < 10 nM

Compound: COc1cc([C@@H]2c3cc4c(cc3[C@H](O)[C@H]3COC(=O)[C@H]23)OCO4)cc(OC)c1OC [PODOFILOX]
- inhibition (Tubulin (Bos taurus)): 76%
- average log GI50 (Tumor Cell line [35]): -7.54 M

Compound: Cc1ccnc2nc(-c3cccc(Cl)c3)cc(O)c12
- GI50 (OVCAR-3 [1]): 31.6 nM
- TGI (Tumor Cell line [2]): 25700 nM
- GI50 (NCI-H460 [3]): 38.9 nM
- TGI (Melanoma tumor cell line [4]): 70800 nM
- GI50 (HL-60 [5]): < 10 nM
- inhibition (Tubulin (Bos taurus)): 32%
- IC50 (Tubulin): 1000 nM
- GI50 (PC-3 [6]): 15.5 nM
- TGI [7]: 69200 nM
- GI50 (MDA-N [8]): 11.8 nM
- TGI [9]: 12000 nM
- TGI [10]: 2340 nM
- GI50 (MDA-MB-435 [11]): < 10 nM
- TGI (NSCLC): 100000 nM
- TGI (Leukemic tumor cell line): 100000 nM
- GI50 (SF-295 [12]): 40.7 nM
- GI50 (Tumor Cell line [13]): 158 nM
- GI50 (SK-MEL-5 [14]): 41.7 nM
- TGI [15]: 813 nM
- GI50 (HCT-116 [16]): 15.8 nM
- GI50 (U-251 [17]): 52.5 nM
- GI50 (CAKI-1 [18]): 33.1 nM
- TGI [19]: 27500 nM
- TGI [20]: 18200 nM

Compound: Oc1cc(-c2cccc(Cl)c2)nc2ncccc12
- TGI (Tumor Cell line [2]): 24000 nM
- TGI (Melanoma tumor cell line [4]): 97700 nM
- IC50 (Tubulin): 1500 nM
- GI50 (HCT-116 [23]): 28.8 nM
- TGI [7]: 49000 nM
- GI50 (MDA-MB-435 [24]): < 10 nM
- GI50 (Tumor Cell line [25]): 229 nM
- TGI [9]: 16200 nM
- GI50 (OVCAR-3 [26]): 45.7 nM
- GI50 (SF-295 [27]): 63.1 nM
- TGI [10]: 2630 nM
- GI50 (SK-MEL-5 [28]): 52.5 nM
- TGI (NSCLC): 85100 nM
- TGI (Tumor Cell line [36]): 38900 nM
- TGI [15]: 1170 nM
- GI50 (U-251 [29]): 145 nM
- TGI [22]: 16600 nM
- GI50 (NCI-H460 [30]): 87.1 nM
- GI50 (PC-3 [31]): 22.4 nM
- TGI [19]: 31600 nM
- GI50 (HL-60 [32]): 10.5 nM
- GI50 (CAKI-1 [33]): 56.2 nM
- GI50 (MDA-N [34]): 17.4 nM
